From ChEMBL document CHEMBL1130028, “A comparison of structure-activity relationships between spermidine and spermine analogue antineoplastics” (J Med Chem, 1997)

Key:
[1] = Effect on ornithine decarboxylase (ODC) tested at 1 uM at 4 hour in L1210 cells; assay type: functional, Mus musculus
Method in brief: (§1)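 L1210 cells were exposed to 1 μM analogue, for 4 h (ODC) or 6 h (AdoMetDC). Activity was measured as 14CO2 released from [14C]carboxyl-labelled L-ornithine (ODC) or S-adenosyl-L-methionine (AdoMetDC) and given as percent of untreated control. Each run included DEHSPM-treated positive controls. Values are the mean of at least three experiments.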

L1210 [2] = assay: Percentage of putrescine (after 48 hr exposure to 100 uM) in L1210 cells.; assay type: functional, Mus musculus
Method in brief: (§2)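 Log-phase L1210 cells were treated for 48 h with analogue at two concentrations. Cells were washed twice in cold RPMI-1640 and extracted with 0.6 N HClO4. Putrescine, spermidine and spermine were quantified by HPLC of dansyl derivatives and given as percent of untreated controls. Runs were in triplicate with untreated controls.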

L1210 [3] = assay: Percentage of putrescine after 48 hr exposure to the compound (500 uM ) in L1210 cells; assay type: functional, Mus musculus; method in brief: as §2
L1210 [4] = assay: Intracellular levels in L1210 cells following 500 uM exposure.; assay type: functional, Mus musculus
Method in brief: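 L1210 cells were grown 48 h in medium containing 500 μM analogue. Cellular contents were analysed by HPLC of dansyl derivatives and given as pmol/10^6 cells, as parent drug and metabolites with the % of total drug in the cell.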

L1210 [5] = assay: Percentage of spermine (after 48 hr exposure to 100 uM) in L1210 cells.; assay type: functional, Mus musculus; method in brief: as §2
L1210 [6] = assay: Growth inhibitory activity against L1210 cells (48h); assay type: functional, cell-based; conditions: Mus musculus, L1210, 48 h
Method in brief: (§3)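 Murine L1210 leukemia cells were kept in log growth in RPMI-1640 with 10% fetal calf serum or NuSerum, HEPES-MOPS buffer and 1 mM aminoguanidine. IC50 is the concentration giving 50% of untreated control growth, as the mean of at least two experiments.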

L1210 [7] = assay: Growth inhibitory activity against L1210 cells (96h); assay type: functional, cell-based; conditions: Mus musculus, L1210, 96 h; method in brief: as §3
[8] = target: Spermidine/spermine N(1)-acetyltransferase (SAT) (Mus musculus) (UniProt Q6P8J2+P48026); assay: Effect on Spermidine/Spermine-Acetyltransferase (SSAT ) at 10 uM at 48 hour in L1210 cells; assay type: functional, cell-based
Method in brief: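 L1210 cells were exposed to 10 μM triamine for 48 h. SSAT activity was taken as [14C]N1-acetylspermidine formed from spermidine and [14C]acetyl-CoA, given as percent of untreated control. DENSPM-treated cells served as positive control. Values are the mean of at least three experiments.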

[9] = Binding affinity values for polyamine transporter was determined
[10] = target: T1, S-adenosylmethionine decarboxylase proenzyme 1 (Mus musculus) (UniProt P0DMN7); assay: Effect on S-Adenosyl-methionine decarboxylase (AdoMetDC) tested at 1 uM at 6 hour in L1210 cells; assay type: functional, cell-based; method in brief: as §1
T1 sequence (whole entry): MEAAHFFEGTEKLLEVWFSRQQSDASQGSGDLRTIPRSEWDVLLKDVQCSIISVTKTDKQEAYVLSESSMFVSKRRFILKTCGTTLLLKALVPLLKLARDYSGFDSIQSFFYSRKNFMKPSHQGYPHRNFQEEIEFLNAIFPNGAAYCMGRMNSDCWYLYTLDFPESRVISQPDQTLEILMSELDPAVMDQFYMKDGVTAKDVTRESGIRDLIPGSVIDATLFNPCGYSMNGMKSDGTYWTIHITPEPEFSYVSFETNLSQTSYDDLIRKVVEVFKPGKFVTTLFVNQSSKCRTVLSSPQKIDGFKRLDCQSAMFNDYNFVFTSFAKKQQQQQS

L1210 [11] = assay: Percentage of spermidine (after 48 hr exposure to 100 uM) in L1210 cells.
L1210 [12] = assay: Percentage of spermidine (after 48 hr exposure to 500 uM) in L1210 cells.
L1210 [13] = assay: Percentage of spermine (after 48 hr exposure to 500 uM) in L1210 cells.; assay type: functional, Mus musculus; method in brief: as §2
[14] = The chronic lethal dose administered as intraperitoneal injection in mice; assay type: ADME; conditions: mouse, in vivo, ip
Method in brief: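 Female CD-1 mice, 10–12 weeks old. Analogue given as hydrochloride salt by ip injection three times daily for 6 days (18 doses). Appetite, weight and appearance monitored daily, and lethality scored 10 days after the final dose.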

Chain of Spermidine/spermine N(1)-acetyltransferase (SAT) (Mus musculus) (P48026 whole entry, looked up): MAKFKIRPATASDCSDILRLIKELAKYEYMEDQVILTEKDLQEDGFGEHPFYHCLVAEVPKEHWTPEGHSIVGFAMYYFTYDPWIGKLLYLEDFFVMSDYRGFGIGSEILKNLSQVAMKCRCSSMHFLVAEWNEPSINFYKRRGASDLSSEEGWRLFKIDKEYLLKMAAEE
Chain of Spermidine/spermine N(1)-acetyltransferase (SAT) (Mus musculus) (Q6P8J2 whole entry, looked up): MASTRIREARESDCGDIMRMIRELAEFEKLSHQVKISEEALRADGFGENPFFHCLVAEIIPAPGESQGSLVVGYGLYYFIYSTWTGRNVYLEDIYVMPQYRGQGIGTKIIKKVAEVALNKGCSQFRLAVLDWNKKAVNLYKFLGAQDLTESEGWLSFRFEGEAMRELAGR

| Structure (SMILES) | ODC [1] | Polyamine (L1210 [2]) | Polyamine (L1210 [3]) | Picoequivalents of amine/10e6 cells (L1210 [4]) | Polyamine (L1210 [5]) | IC50 (L1210 [6]) | IC50 (L1210 [7]) | SSAT [8] | Ki [9] | AdoMetDC [10] | Spermidine % (L1210 [11]) | Spermidine % (L1210 [12]) | Polyamine (L1210 [13]) | LD50 [14] |
| --- | --- | --- | --- | --- | --- | --- | --- | --- | --- | --- | --- | --- | --- | --- |
| CCCNCCCCCNCCCCCNCCC | 73% | 59% | 51% | 13910 | 97% | > 100 µM | 6 µM | 90% | 87 µM | 123% | 73% | 69% | – | – |
| CNCCCNCCCNC | 17% | 0% | 0% | 18400 | 58% | > 100 µM | 4.8 µM | 250% | 60 µM | 41% | 9% | 6% | 48% | – |
| NCCCCCNCCCCCN | 16% | 0% | 0% | – | 33% | 100 µM | 0.4 µM | 90% | 14 µM | 88% | 0% | 0% | 20% | – |
| CCNCCCNCCCN | 42% | – | – | – | – | > 100 µM | > 100 µM | 390% | 34 µM | 58% | – | – | – | – |
| NCCCCNCCCCN | 11% | 0% | – | – | 32% | > 100 µM | 3 µM | 430% | 3.4 µM | 54% | 4% | 2% | 21% | – |
| NCCCCNCCCN [SPERMIDINE] | 16% | 0% | 0% | – | – | > 100 µM | > 100 µM | 160% | 2.2 µM | 43% | – | – | – | – |
| CCCNCCCCNCCCCN | 20% | 0% | 0% | 20550 | 82% | 100 µM | 0.6 µM | 570% | 5 µM | 59% | 2% | 0% | 66% | – |
| CCNCCCCCNCCCCNCCCCCNCC | – | – | – | – | – | 0.4 µM | – | – | – | – | – | – | – | 36 mg/kg/day |
| CCCNCCCNCCCNCCC | 100% | 70% | 68% | 15010 | 96% | > 100 µM | 60 µM | 220% | 125 µM | 99% | 76% | 71% | – | – |
| NCCCCCNCCCCN | 19% | 0% | – | – | 53% | > 100 µM | 0.18 µM | 410% | 1.4 µM | 57% | 1% | 0% | 35% | – |
| CCCNCCCCCNCCCCNCCC | 83% | 0% | 0% | 15150 | – | 100 µM | 1.2 µM | 80% | 75 µM | 86% | 40% | 31% | – | – |
